Ki data for three compounds are collected here from ChEMBL document CHEMBL1154740, “Efficient microwave combinatorial synthesis of novel indolic arylpiperazine derivatives as serotoninergic ligands” (Eur J Med Chem, 2010).

One test addresses D(2) dopamine receptor (Rattus norvegicus, UniProt P61169). Briefly: Displacement of [3H]spiperone from dopamine D2 in rat striatum by liquid scintillation counting. The procedure, abridged:
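Striatal membranes (3 mg fresh tissue) in Tris–HCl with NaCl, KCl, CaCl2, MgCl2, ascorbic acid and pargyline, pH 7.1 at 37 °C. Incubated with [3H]spiperone at 0.4 nM final for 15 min at 37 °C, then filtered on GF/B. Nonspecific binding defined with (+)-butaclamol. IC50 converted to Ki by Cheng–Prusoff.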
(Loss of bound radioactivity is the signal in a displacement assay; it reports binding, not function.)

Test [1] addresses T1, Adrenergic receptor alpha-2 (Rattus norvegicus, UniProt P22086+P19328+P22909).
T1 sequence (P22086 whole entry): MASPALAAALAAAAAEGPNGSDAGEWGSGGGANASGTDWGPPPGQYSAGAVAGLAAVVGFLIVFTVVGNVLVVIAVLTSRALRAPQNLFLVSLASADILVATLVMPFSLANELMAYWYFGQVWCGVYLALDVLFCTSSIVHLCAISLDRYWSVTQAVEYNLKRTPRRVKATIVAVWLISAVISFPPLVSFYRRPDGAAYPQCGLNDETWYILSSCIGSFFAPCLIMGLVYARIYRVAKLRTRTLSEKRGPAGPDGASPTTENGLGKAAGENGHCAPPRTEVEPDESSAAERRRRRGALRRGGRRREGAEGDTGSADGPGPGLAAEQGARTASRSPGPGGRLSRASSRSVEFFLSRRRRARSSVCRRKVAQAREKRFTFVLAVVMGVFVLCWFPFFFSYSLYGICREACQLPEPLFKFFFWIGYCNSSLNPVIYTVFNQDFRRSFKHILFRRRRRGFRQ
T1 sequence (P19328 whole entry): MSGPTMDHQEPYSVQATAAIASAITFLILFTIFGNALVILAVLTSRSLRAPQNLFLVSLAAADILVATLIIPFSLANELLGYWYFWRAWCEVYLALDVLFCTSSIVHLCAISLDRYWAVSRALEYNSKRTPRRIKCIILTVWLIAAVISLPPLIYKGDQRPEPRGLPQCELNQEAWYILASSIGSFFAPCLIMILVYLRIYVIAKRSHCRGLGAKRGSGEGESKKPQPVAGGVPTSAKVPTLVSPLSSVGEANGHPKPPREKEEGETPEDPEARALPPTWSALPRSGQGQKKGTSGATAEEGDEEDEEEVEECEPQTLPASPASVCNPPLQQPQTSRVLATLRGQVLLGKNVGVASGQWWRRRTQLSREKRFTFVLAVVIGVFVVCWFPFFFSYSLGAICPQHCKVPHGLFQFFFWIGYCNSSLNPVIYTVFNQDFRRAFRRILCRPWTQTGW
T1 sequence (P22909 whole entry): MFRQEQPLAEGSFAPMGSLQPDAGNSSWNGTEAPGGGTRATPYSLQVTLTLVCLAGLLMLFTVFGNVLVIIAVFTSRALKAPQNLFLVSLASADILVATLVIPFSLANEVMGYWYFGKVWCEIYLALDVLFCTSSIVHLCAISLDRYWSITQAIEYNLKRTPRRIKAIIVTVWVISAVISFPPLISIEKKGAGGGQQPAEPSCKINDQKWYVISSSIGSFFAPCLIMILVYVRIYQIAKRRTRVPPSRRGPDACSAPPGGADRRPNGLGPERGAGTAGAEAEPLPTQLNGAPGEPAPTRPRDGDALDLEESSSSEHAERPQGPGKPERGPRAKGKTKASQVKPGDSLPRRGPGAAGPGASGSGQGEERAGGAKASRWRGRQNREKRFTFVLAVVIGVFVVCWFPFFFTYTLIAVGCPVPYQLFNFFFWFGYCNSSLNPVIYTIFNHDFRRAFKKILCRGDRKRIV
Briefly: Displacement of [3H]yohimbine from alpha2 adrenergic receptor in rat brain cortex by liquid scintillation counting. The class given is tissue-based. The procedure, abridged:
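Cortical membranes prepared in 5 mM Tris–HCl/5 mM EDTA pH 7.3, washed three times; 10 mg fresh tissue per tube. [3H]yohimbine at 1 nM final, 30 min at 25 °C, GF/B filtration, washed with Tris–HCl/EDTA pH 7.5. Nonspecific binding defined with […]. IC50 converted to Ki by Cheng–Prusoff.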

Sequence of D(2) dopamine receptor (P61169 whole entry): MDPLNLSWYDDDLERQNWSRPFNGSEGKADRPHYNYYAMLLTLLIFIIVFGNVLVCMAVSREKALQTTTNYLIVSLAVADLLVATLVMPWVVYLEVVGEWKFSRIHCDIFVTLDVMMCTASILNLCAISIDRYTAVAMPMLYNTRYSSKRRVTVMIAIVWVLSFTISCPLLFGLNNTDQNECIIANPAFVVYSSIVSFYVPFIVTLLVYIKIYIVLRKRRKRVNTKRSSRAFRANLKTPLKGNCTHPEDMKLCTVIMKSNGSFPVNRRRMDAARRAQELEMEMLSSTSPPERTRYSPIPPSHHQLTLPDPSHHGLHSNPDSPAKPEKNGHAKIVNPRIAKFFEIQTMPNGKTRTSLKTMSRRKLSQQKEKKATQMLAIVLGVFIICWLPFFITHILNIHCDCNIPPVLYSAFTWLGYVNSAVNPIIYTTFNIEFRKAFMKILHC

One may read the Ki as a measure of affinity in units of concentration, obtained from inhibition or displacement. A higher Ki goes with lower affinity. As for `CCOC(=O)c1cc2cc(OCCCN3CCN(c4ccc(OC)cc4)CC3)ccc2[nH]1`, the inhibition constant Ki entry at D(2) dopamine receptor was “Not Active”; in test [1], 6.48 µM.
In the same order, the values of `CCOC(=O)c1cc2cc(OCCCN3CCN(c4cccc(Cl)c4)CC3)ccc2[nH]1` are “Not Active” and 1.35 µM.
In the same order, the values of `CCOC(=O)c1cc2cc(OCCCN3CCN(Cc4ccc5c(c4)OCO5)CC3)ccc2[nH]1` are “Not Active” and 0.231 µM.
